These results are taken from ChEMBL document CHEMBL3632476, “Novel spirobicyclic artemisinin analogues (artemalogues): Synthesis and antitumor activities” (Eur J Med Chem, 2015).

Assay [1] is described as follows: Cytotoxicity against human KB cells assessed as inhibition of cell proliferation after 72 hrs by SRB assay. It counts as functional, cell-based. The gist of the method:
(§1)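 SRB assay. Cells were seeded, cultured overnight, then exposed to a gradient of agent concentrations for 72 h. Absorbance was read at 560 nm.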
For orientation: The SRB assay estimates cell density from bound dye.

The nature of assay [2]: Cytotoxicity against human KB/VCR cells assessed as inhibition of cell proliferation after 72 hrs by SRB assay. In kind it is functional, cell-based. The gist of the method: as §1
For assay [3], the system named is A549. The assay is described as follows: Cytotoxicity against human A549 cells assessed as inhibition of cell proliferation after 72 hrs by SRB assay. In kind it is functional, cell-based. To be noted: A549, 72 h. A digest of the protocol: as §1
The next assay has as its system HepG2. Description: Cytotoxicity against human HepG2 cells by MTT assay. In kind it is functional, cell-based. For orientation: Formazan colour is commonly taken as a measure of viable cells.
The test system of assay [4] is KB. Description: Selectivity index, ratio of IC50 for human KB/VCR cells to IC50 for human KB cells. In kind it is functional.
The test system of assay [5] is A549. Description: Selectivity index, ratio of IC50 for human A549 cells to IC50 for human KB cells. In kind it is functional.
The next assay has as its system L1210. The assay is described as follows: Cytotoxicity against mouse L1210 cells by MTT assay. In kind it is functional, cell-based.
The subject of assay [6] is A549. The assay is described as follows: Potency index, ratio of IC50 for artemisinin to IC50 for test compound against human A549 cells. It counts as functional.
Assay [7] can be described thus: Potency index, ratio of IC50 for artemisinin to IC50 for test compound against human KB/VCR cells. It counts as functional.
The subject of assay [8] is KB. Description: Potency index, ratio of IC50 for artemisinin to IC50 for test compound against human KB cells. In kind it is functional.

Where only a bound is given, the exact number is not on record here.

Usually IC50 stands for the concentration at which inhibition is half-maximal. With `CC[C@]1(O)C[C@H]2CN(CCc3c([nH]c4ccccc34)[C@@](C(=O)OC)(c3cc4c(cc3OC)N(C=O)[C@H]3[C@@](O)(C(=O)OC)[C@H](OC(C)=O)[C@]5(CC)C=CCN6CC[C@]43[C@@H]65)C2)C1` [VINCRISTINE], the IC50 came out at 0.00087 µM in assay [1], 0.387 µM in [2] and 0.0368 µM in the assay on A549 [3].
With `COC(=O)c1ccc(C2=NO[C@@]3(C2)C(=O)O[C@@H]2O[C@@]4(C)CC[C@H]5[C@H](C)CC[C@@H]3[C@@]25OO4)cc1`, the half-inhibitory concentration (IC50) in [1] and in assay [2] was more than 20 µM in each case.
Turning to `COc1ccc2c(c1)CCN1O[C@@]3(C[C@H]21)C(=O)O[C@@H]1O[C@@]2(C)CC[C@H]4[C@H](C)CC[C@@H]3[C@@]14O2`, the half-inhibitory concentration (IC50) is 15.4 µM in assay [1] and 13.4 µM in [2].
With `CCO[C@@H]1O[C@@H]2O[C@@]3(C)CC[C@H]4[C@H](C)CC[C@@H]([C@]15C[C@@H]1c6ccc(OC)cc6CCN1O5)[C@@]24OO3`, the IC50 (in [1]; in [2]; in the assay on A549 [3]) was more than 20 µM each time.
`COc1ccc2c(c1)CCN1O[C@@]3(C[C@H]21)[C@@H](F)O[C@@H]1O[C@@]2(C)CC[C@H]4[C@H](C)CC[C@@H]3[C@@]14OO2`: the 50% inhibitory concentration (IC50) in [1] and in [2] was more than 20 µM throughout.
For `COc1cc(C2=NO[C@@]3(C2)C(=O)O[C@@H]2O[C@@]4(C)CC[C@H]5[C@H](C)CC[C@@H]3[C@@]25OO4)cc(OC)c1OC`, the IC50 (in assay [1]; in assay [2]; with A549 [3]) was more than 20 µM throughout.
Take `CO[C@@H]1O[C@@H]2O[C@@]3(C)CC[C@H]4[C@H](C)CC[C@@H]([C@]15CC(c1c(Cl)cccc1Cl)=NO5)[C@@]24OO3`: the half-maximal inhibitory concentration (IC50) (in assay [1]; in [2]; in the assay on A549 [3]) was more than 20 µM each time.
Consider `COc1ccc2c(c1)CCN1O[C@@]3(C[C@H]21)[C@H](OC)O[C@@H]1O[C@@]2(C)CC[C@H]4[C@H](C)CC[C@@H]3[C@@]14OO2`, for which the IC50 (in assay [1]; in [2]; with A549 [3]) was more than 20 µM throughout.
On to `CO[C@H]1O[C@@H]2O[C@@]3(C)CC[C@H]4[C@H](C)CC[C@@H]([C@]15CC(c1c(Cl)cccc1Cl)=NO5)[C@@]24OO3`, for which the figures for the IC50 (in [1]; in [2]; in the assay with A549 [3]) were 5.29 µM, 5.06 µM and 14.4 µM, respectively.
For `COc1cc2c(cc1OC)[C@H]1C[C@]3(ON1CC2)C(=O)O[C@@H]1O[C@@]2(C)CC[C@H]4[C@H](C)CC[C@@H]3[C@@]14OO2` the same measures were 2.53 µM, 2.35 µM and 4.69 µM.
With `C[C@@H]1CC[C@@H]2[C@]34OO[C@](C)(CC[C@@H]13)O[C@H]4OC(=O)[C@@]21CC(c2c(Cl)cccc2Cl)=NO1`, the IC50 (in assay [1]; in [2]; in the assay with A549 [3]) was more than 20 µM each time.
Take `C[C@@H]1CC[C@H]2[C@@H](C)C(=O)O[C@@H]3O[C@@]4(C)CC[C@@H]1[C@]32OO4` [ARTEMISININ]: the IC50 (in assay [1]; in [2]; with A549 [3]) was more than 20 µM each time.
On to `C[C@@H]1CC[C@@H]2[C@]34OO[C@](C)(CC[C@@H]13)O[C@H]4OC(=O)[C@@]21C[C@@H]2CCCN2O1`, for which the 50% inhibitory concentration (IC50) in assay [1] was determined as 2.34 µM; in assay [2], 3.35 µM; with A549 [3] it was 10.5 µM.
As to `C[C@@H]1CC[C@@H]2[C@]34OO[C@](C)(CC[C@@H]13)O[C@H]4OC(=O)[C@@]21C[C@H]2c3ccccc3CCN2O1`, the IC50 in [1] and in assay [2] was more than 20 µM throughout.
For the compound `C[C@@H]1CC[C@@H]2[C@]34OO[C@](C)(CC[C@@H]13)O[C@H]4OC(=O)[C@@]21CC(c2ccccc2)=NO1`, the 50% inhibitory concentration (IC50) (in [1]; in assay [2]; in the assay with A549 [3]) was more than 20 µM throughout.
For the compound `COc1ccc2c(c1)CCN1O[C@@]3(C[C@@H]21)C(=O)O[C@@H]1O[C@@]2(C)CC[C@H]4[C@H](C)CC[C@@H]3[C@@]14OO2`, the half-inhibitory concentration (IC50) in assay [1] and in assay [2] was more than 20 µM in each case.
Turning to `COc1ccc2c(c1)CCN1O[C@@]3(C[C@H]21)[C@@H](OCCN1CCN(C)CC1)O[C@@H]1O[C@@]2(C)CC[C@H]4[C@H](C)CC[C@@H]3[C@@]14OO2`, the half-maximal inhibitory concentration (IC50) in [1] was 17.9 µM; in assay [2], 16.9 µM; in the assay on A549 [3], more than 20 µM.
With `CCO[C@H]1O[C@@H]2O[C@@]3(C)CC[C@H]4[C@H](C)CC[C@@H]([C@]15C[C@@H]1c6ccc(OC)cc6CCN1O5)[C@@]24OO3`, the IC50 (in [1]; in assay [2]; in the assay on A549 [3]) was more than 20 µM each time.
Regarding `COc1ccc2c(c1)CCN1O[C@@]3(C[C@@H]21)C(=O)O[C@@H]1O[C@@]2(C)CC[C@H]4[C@H](C)CC[C@@H]3[C@@]14O2`, the half-inhibitory concentration (IC50) in assay [1] and in assay [2] was more than 20 µM in each case.
Take `COc1ccc(C2=NO[C@@]3(C2)C(=O)O[C@@H]2O[C@@]4(C)CC[C@H]5[C@H](C)CC[C@@H]3[C@@]25OO4)cc1`: the IC50 (in [1]; in assay [2]; with A549 [3]) was more than 20 µM each time.
In turn, `CCCCCCCCCCCCCCNC(=O)C[C@H]1O[C@@H]2O[C@@]3(C)CC[C@H]4[C@H](C)CC[C@@H]([C@H]1C)[C@@]24OO3` registered an IC50 in the assay with HepG2 of 0.46 µM.
In the case of `COc1ccc2c(c1)CCN1O[C@@]3(C[C@H]21)[C@@H](OC)O[C@@H]1O[C@@]2(C)CC[C@H]4[C@H](C)CC[C@@H]3[C@@]14OO2`, the IC50 (in [1]; in assay [2]; with A549 [3]) was more than 20 µM throughout.
Regarding `COc1ccc(C2=NO[C@@]3(C2)C(=O)O[C@@H]2O[C@@]4(C)CC[C@H]5[C@H](C)CC[C@@H]3[C@@]25OO4)cc1OC`, the IC50 (in assay [1]; in assay [2]; in the assay with A549 [3]) was more than 20 µM throughout.
Regarding `C[C@@H]1CC[C@@H]2[C@]34OO[C@](C)(CC[C@@H]13)O[C@H]4OC(=O)[C@@]21C[C@@H]2c3ccccc3CCN2O1`, the “Ratio IC50” value in the assay with KB [4] and with A549 [5] was 3 each time. Also, the 50% inhibitory concentration (IC50) in assay [1] was determined as 2.91 µM; in assay [2], 14 µM; with A549 [3], 9.93 µM.
Regarding `C[C@@H]1CC[C@@H]2[C@]34OO[C@](C)(CC[C@@H]13)O[C@H]4OC(=O)[C@@]21C[C@@H]2COCCN2O1`, the half-maximal inhibitory concentration (IC50) in [1] and in assay [2] was more than 20 µM each time.
On to `CO[C@@H]1O[C@@H]2O[C@@]3(C)CC[C@H]4[C@H](C)CC[C@@H]([C@]15CC(c1ccc(Cl)cc1)=NO5)[C@@]24OO3`, for which the IC50 in [1] and in [2] was more than 20 µM throughout.
In the case of `COc1ccc2c(c1)CCN1O[C@@]3(C[C@H]21)[C@H](F)O[C@@H]1O[C@@]2(C)CC[C@H]4[C@H](C)CC[C@@H]3[C@@]14OO2`, the 50% inhibitory concentration (IC50) in [1] and in assay [2] was more than 20 µM in each case.
Turning to `C[C@H]1[C@@H](O[C@H](C#N)c2ccc(Br)cc2)O[C@@H]2O[C@@]3(C)CC[C@H]4[C@H](C)CC[C@@H]1[C@@]24OO3`, half-maximal inhibition in the assay with L1210 (IC50) was put at 0.01 µM.
For `COc1ccc2c(c1)CCN1O[C@@]3(C[C@H]21)[C@@H](OCCN1CCOCC1)O[C@@H]1O[C@@]2(C)CC[C@H]4[C@H](C)CC[C@@H]3[C@@]14OO2`, the IC50 (in [1]; in [2]; in the assay with A549 [3]) was more than 20 µM throughout.
`C[C@@H]1CC[C@@H]2[C@]34OO[C@](C)(CC[C@@H]13)O[C@H]4OC(=O)[C@@]21CC(c2ccc(Cl)cc2)=NO1`: the figures for the IC50 (in [1]; in assay [2]; in the assay on A549 [3]) were 13.9 µM, 14 µM and more than 20 µM, respectively.
Turning to `COc1ccc2c(c1)CCN1O[C@@]3(C[C@H]21)C(=O)O[C@@H]1O[C@@]2(C)CC[C@H]4[C@H](C)CC[C@@H]3[C@@]14OO2`, the IC50 turned out to be 1.47 µM in assay [1], 3.16 µM in assay [2] and 5.01 µM in the assay on A549 [3]. Also, the “Ratio IC50” value (with A549 [6]; in assay [7]; in the assay with KB [8]) was 4 each time.
`CO[C@H]1O[C@@H]2O[C@@]3(C)CC[C@H]4[C@H](C)CC[C@@H]([C@]15CC(c1ccc(Cl)cc1)=NO5)[C@@]24OO3`: the IC50 in assay [1] and in assay [2] was more than 20 µM in each case.
For `COc1cc2c(cc1OC)[C@@H]1C[C@]3(ON1CC2)C(=O)O[C@@H]1O[C@@]2(C)CC[C@H]4[C@H](C)CC[C@@H]3[C@@]14OO2`, the IC50 (in assay [1]; in assay [2]; with A549 [3]) was more than 20 µM throughout.
